From PubChem BioAssay
FGF22 binding: shifts melting point of recombinant human FGF22. recombinant FGF22 thermal shift, SYPRO orange fluorescence; percent of sucrose octasulfate shift, DMSO zero. actives 1.5% (n = 340,000). Q9HCT0. activity (Tm shift, normalised), % at 9.99 µM;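 active means mean Tm shift, scaled 0 neutral to 100 positive control, at about 1.3% or above, every replicate too, limit read from the data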
Target sequence (Q9HCT0 whole entry, looked up): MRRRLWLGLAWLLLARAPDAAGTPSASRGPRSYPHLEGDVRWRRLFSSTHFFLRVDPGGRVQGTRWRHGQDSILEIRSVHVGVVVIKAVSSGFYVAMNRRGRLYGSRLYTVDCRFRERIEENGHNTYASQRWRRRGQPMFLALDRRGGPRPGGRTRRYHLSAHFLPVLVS
XiGFP reactiv: X-chromosome reactivation activator; XiGFP mouse fibroblasts, % GFP-positive cells imaging, 3 d; cells co-treated with 5-aza-dC sensitizer; scaled so ellipticine positive control = 100%; activation, % at 7.58 µM; AID 743238; actives 0.055% (n = 360,000);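 active means mean normalized replicate activation at least 10% and every replicate at or above 10%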;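 further: 0% = median of on-plate neutral control wells and 100% = ellipticine 6 µM median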
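material = 68-5-11 XiGFP fibroblast line | medium = DMEM plus 5-aza-dC sensitizer | schedule = 3 days compound exposure | benchmarks = positive control ellipticine, 6 µM final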
FN deposition inh: fibronectin deposition inhibition; AID 743247; AH1F fibroblasts, Alexa488-fibronectin deposition fluorescence, overnight; inhibition, % at 12.6 µM; actives 0.086% (n = 350,000);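 active means mean inhibition across replicates of 30% or more, regardless of how many single replicates reach that level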;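 further: positive control wells lacked labelled fibronectin entirely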
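Assay system: AH1F fibroblasts assembling fluorescent fibronectin matrix; Amount: 10000 AH1F cells per well; Buffer or medium: DMEM, 2% serum; Probe or stimulus: Alexa488-fibronectin, 24 nM final in well; Doses: single compound dose, delivered by pin transfer; Incubation: 1 h adhesion, overnight exposure; Measured by: fluorescence 485/525 nm; Read-out: fibronectin deposition inhibition.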
SIRT5 inh: blocks human SIRT5 desuccinylation of peptide | Q9NXA8 | AID 652115 | actives 1.1% (n = 330,000) | Purified SirT5, succinyl-peptide AMC, trypsin-coupled fluorescence | inhibition, % at 15 µM; in the data active means inhibition above about 15%
Target sequence (Q9NXA8 whole entry, looked up): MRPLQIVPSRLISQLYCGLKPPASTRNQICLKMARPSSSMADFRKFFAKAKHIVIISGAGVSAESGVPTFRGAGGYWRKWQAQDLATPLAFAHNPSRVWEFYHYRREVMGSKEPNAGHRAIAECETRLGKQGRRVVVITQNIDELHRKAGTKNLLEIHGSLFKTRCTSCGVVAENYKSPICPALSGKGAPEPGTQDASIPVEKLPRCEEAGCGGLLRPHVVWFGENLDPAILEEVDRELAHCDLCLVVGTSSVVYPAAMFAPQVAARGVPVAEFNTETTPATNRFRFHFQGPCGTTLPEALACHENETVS
ARNT-TACC3 inh: disruptors of human ARNT/TACC3 interaction; Q9Y6A5; AlphaScreen His-ARNT PAS-B/GST-TACC3 binding, luminescence; TACC3 fragment carries E629A point mutation; inhibition, % at 9.99 µM; actives 0.66% (n = 390,000); AID 623870;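 active means mean inhibition of replicates at least 50% and at least half of replicates each reaching 50%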;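 further: 0% = complete ARNT plus TACC3 wells and 100% = ARNT alone without TACC3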
DENV2 CPE: DENV2-induced cell death inhibition; DENV2-infected cells, cytopathic effect rescue, plate reader; CPE inhibition, % at 9.99 µM; actives 1.7% (n = 350,000); AID 651640; in the data active means CPE inhibition above about 20%, passing the limit was not always enough; tested in BHK-21 cells;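 further: 0% = median of neutral control wells and 100% = median of positive control wells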
Starred values were filed as active, the others as inactive; ? = inconclusive; . = no result shown. Only some compounds are listed: those with a hit (about 3.8% of all), similar ones and a draw of the others.

SMILES	FGF22 binding	XiGFP reactiv	FN deposition inh	SIRT5 inh	ARNT-TACC3 inh	DENV2 CPE
COc1ccc(NC(=O)CNC(=O)Cn2c(C)cc3ccccc3c2=O)c(OC)c1	43*	0	8	0	-1	4
COc1ccc(-c2cc(=O)[nH][nH]2)cc1OC	.	.	.	.	50*	.
O=C(O)C(Cc1c[nH]c2ccccc12)NS(=O)(=O)c1ccc(Br)cc1 (stereo not given)	0	0	4	-3	-2	2
O=C(C1CCCCC1)N1CC2(C1)[C@H](c1ccccc1)[C@H](CO)N2Cc1cncnc1	0	0	4	3	.	40*
C[C@H]1CN([C@@H](C)CO)C(=O)c2cccc(NC(=O)C3CCOCC3)c2O[C@H]1CN(C)CC1CC1	0	0	.	0	25	6
CC(C)CC#Cc1ccc([C@@H]2[C@@H](CO)N3C(=O)CN(S(=O)(=O)c4ccccc4)C[C@@H]23)cc1	.	0	.	-1	.	3
O=[N+]([O-])c1ccccc1CN1CCN(Cc2ccccn2)CC1	43*	0	3	3	-3	.
C[C@@H]1CN([C@@H](C)CO)C(=O)c2cc(NC(=O)Nc3ccc(C(F)(F)F)cc3)ccc2O[C@@H]1CN(C)C(=O)Nc1ccc2c(c1)OCO2	0	-1	.	15*	19	10
CN(C)CCCNC(=O)c1cc2sc3ccccc3c2s1	44*	0	-2	0	.	.
COc1ccccc1-c1cnc2c(c1)C(=O)N([C@H](C)CO)C[C@@H](C)[C@@H](CN(C)C)O2	0	0	-2	-1	-4	-4
CCCCc1cn(C[C@H](Cc2ccccc2)NC(=O)N[C@H](CO)CCc2oc(C(C)=O)c(C(=O)OC)c2C(=O)OC)nn1	1	.	.	-11	-1	22*
C[C@@H]1COC(=O)[C@@H](Cc2ccc(F)cc2)C/C=C\C[C@@H](CC(=O)N[C@H](CO)Cc2ccccc2)C(=O)N1	1	0	1	.	-2	-6
CNC[C@@H]1Oc2ccc(NC(=O)CCN3CCOCC3)cc2CC(=O)N([C@@H](C)CO)C[C@H]1C	.	0	12	2	-4	-5
O=C(c1cccnc1)N1CC2(C1)[C@@H](c1ccccc1)[C@@H](CO)N2Cc1ccncc1	0	0	.	-1	.	-4
C[C@H]1CN([C@@H](C)CO)C(=O)c2cccc(NC(=O)C3CCOCC3)c2O[C@H]1CN(C)Cc1ccc(C(=O)O)cc1	0	0	.	1	-2	-14
Cc1cccc(-c2c3c(=O)n(C)c(=O)n(C)c3cn2-c2ccccc2O)c1	.	.	.	.	2	.
CC12CCC(=O)N1C(C(=O)Nc1nc(-c3ccccc3)cs1)CS2 (stereo not given)	0	0	1	-1	3	29*
C[C@H]1CCCCO[C@@H](CN(C)C(=O)Nc2cccc3ccccc23)[C@@H](C)CN([C@@H](C)CO)C(=O)c2cc(NC(=O)Cc3ccccc3)ccc2O1	1	0	.	4	-1	83*
CCCC#Cc1ccc(CC[C@H]2O[C@H]3CC[C@@H](CO)O[C@H]3C[C@H]2NS(=O)(=O)c2ccccc2)cc1	.	.	.	20*	.	10
Cc1noc(C)c1NC(=O)Nc1ccc2c(c1)CC(=O)N([C@@H](C)CO)C[C@H](C)[C@@H](CN(C)Cc1ccc(-c3ccccc3)cc1)O2	-1	-1	.	5	.	1
O=C(Nc1ccc(Cl)c(Cl)c1)N[C@@H]1CC[C@H](CCn2cc(C3CCCC3)nn2)O[C@@H]1CO	.	0	-4	5	.	28*
COc1ccc(S(=O)(=O)N(C)C[C@@H]2OCCCC[C@H](C)Oc3ccc(NS(=O)(=O)c4ccc(F)cc4)cc3C(=O)N([C@@H](C)CO)C[C@@H]2C)cc1	1	0	1	20*	-7	?
c1ccc2c(CN3CCCCC3)csc2c1	0	0	-12	15*	-6	-4
COc1cc(C(=O)NCC2(N(C)C)CCCCC2)ccc1OCc1ccccc1	41	.	0	65*	2	5
Cc1ccc(C(=O)CN(Cc2ccccc2)C2=NCCS2)cc1	0	0	-14	-10	-7	9
SMILES	FGF22 binding	XiGFP reactiv	FN deposition inh	SIRT5 inh	ARNT-TACC3 inh	DENV2 CPE
C[C@@H]1CN([C@@H](C)CO)C(=O)c2cc(NC(=O)CCN3CCOCC3)ccc2O[C@H]1CN(C)Cc1ccc(C(F)(F)F)cc1	0	-1	1	26*	-2	-2
CN(C)Cc1cn(CC[C@@H]2CC[C@@H](NC(=O)Nc3ccccc3F)[C@H](CO)O2)nn1	0	1	-5	-9	0	0
COc1ccc(NC(=O)Cc2c(C(=O)O)n(C)c3ccccc23)cc1OC	43*	0	18	0	-3	7
O=C(OCC(=O)c1ccc(Cl)cc1Cl)c1ccc2c(c1)C(=O)N(c1cccc3ncccc13)C2=O	.	.	-4	.	1	.
C[C@@H](NC(=O)c1nc[nH]c1C(=O)N(C)Cc1ccccc1)c1ccccc1	0	0	2	.	2	35*
O=C(O)C1CCCCC1C(=O)Nc1nc(-c2ccc(Cl)s2)cs1 (stereo not given)	43*	0	.	4	.	14
C[C@H]1CN=C(Nc2ccccc2)N1CC1CCCCCC1	0	0	-21	-5	0	20
CN(C)CC#Cc1ccc([C@@H]2[C@@H](CO)N3CCCCN(C(=O)NC4CCCC4)C[C@H]23)cc1	0	0	.	0	-1	-6
COc1ccc(C2=Nn3c(nnc3-c3ccccc3F)SC2)cc1OC1CCCC1	0	0	21	20*	.	3
Cc1ccc(S(=O)(=O)N[C@@H]2CC[C@H](CCNC(=O)c3ccc4c(c3)OCO4)O[C@@H]2CO)cc1	0	-1	.	3	2	?
COC(=O)C[C@@H]1C[C@H]2c3cc(NC(=O)Nc4ccc(C(F)(F)F)cc4)ccc3O[C@H]2[C@H](CO)O1	0	0	8	4	6	4
CO[C@@H]1CN(C)C(=O)c2cc(NC(=O)C3CCOCC3)ccc2OC[C@@H](C)N(CC2CC2)C[C@H]1C	0	0	1	2	-2	.
CN(C)C(=O)c1cc2c(c(-c3cccc(C4=CCCCC4)c3)n1)[C@H](CCO)N([S@@](=O)C(C)(C)C)C2	.	0	-8	.	.	.
CC=Cc1ccc2n(c1=O)C[C@H]1[C@H](CO)[C@@H](C(=O)N(C)C)[C@@H]2N1CCc1ccccc1 (mixture of isomers)	0	0	.	-5	-5	-1
